One assay deals with PD-L1 in HCT116 cells (Homo sapiens, UniProt Q9NZQ7). As to the kind of experiment: Immunofluorescence. The class given is cell-based. The note with it: HCT116, incubation for 10 h, LSCM. Summed up: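 HCT116 colon cancer cells were exposed to test peptide carrying an N-terminal Arg6 cell-penetrating hexamer, or to an Arg6-tagged random-sequence control peptide. PD-L1 was labelled with red dye and HSC70 or LAMP2 with green dye, and cells were imaged by laser scanning confocal microscopy (10 h incubation stated for the HSC70 pairing). Intensity profiles were plotted along a line, with colocalization given as Pearson's R.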
Sequence of PD-L1 in HCT116 cells (Q9NZQ7 19-290): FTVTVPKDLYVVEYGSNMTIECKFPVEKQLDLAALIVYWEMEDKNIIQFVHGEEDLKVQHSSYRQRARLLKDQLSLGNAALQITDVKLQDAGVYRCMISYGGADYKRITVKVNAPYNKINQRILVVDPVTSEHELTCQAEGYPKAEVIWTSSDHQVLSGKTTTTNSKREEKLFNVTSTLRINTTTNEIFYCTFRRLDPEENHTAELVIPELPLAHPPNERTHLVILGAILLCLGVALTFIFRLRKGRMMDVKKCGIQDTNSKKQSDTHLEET

Assay [1] has as its system PD-L2, B7H3 (CD276), B7H4, Vista. As to the kind of experiment: Western blot of other PD-L1 family proteins in HCT116. The class given is cell-based. Conditions: 5μM Arg6-MPHP, HCT116, WB. On the technique in general: A western blot detects proteins with antibodies after separation by electrophoresis.

With `C[C@H](O)[C@@H](NC(=O)[C@H]1CCCN1C(=O)[C@@H](CCCCN)NC(=O)[C@@H](CO)NC(=O)[C@@H](Cc1ccc(O)cc1)NC(=O)[C@@H](CC(N)=O)NC(=O)CCOCCOCCOCCNC(=O)[C@H](CCC(N)=O)NC(=O)[C@H](CCCNC(=N)N)NC(=O)[C@H](Cc1ccccc1)NC(=O)[C@H](CCC(=O)O)NC(=O)[C@H](CCCCN)NC(=O)[C@H](CS)NC(=O)[C@H](CCCNC(=N)N)NC(=O)[C@H](CCCNC(=N)N)NC(=O)[C@H](CCCNC(=N)N)NC(=O)[C@H](CCCNC(=N)N)NC(=O)[C@H](CCCNC(=N)N)NC(=O)[C@@H](N)CCCNC(=N)N)C(=O)N[C@H](CC(=O)O)C(=O)N[C@H](CCCNC(=N)N)C(=O)N[C@H](CCC(N)=O)C(=O)N[C@H](Cc1ccc(O)cc1)C(=O)N[C@H](Cc1c[nH]cn1)C(=O)N[C@H](Cc1ccccc1)C(=O)O` [Arg6-MPHP], the “colocalization of PD-L1 and HSC70” value on PD-L1 in HCT116 cells is “conspicuous colocalization”. Besides, in assay [1], the “impact on other PD-L1 family proteins (PD-L2, B7H3 (CD276), B7H4, Vista)” value was “negligible”.

Values taken from article PMC11319731 (Nature Communications, 2024).
